This passage reports IC50 results from ChEMBL document CHEMBL1148704, “First total synthesis of protoapigenone and its analogues as potent cytotoxic agents” (J Med Chem, 2007).

For one assay, the system named is HepG2. Nature of the assay: Cytotoxicity against human HepG2 cells after 72 hrs by MTT colorimetric method. In kind it is functional, cell-based. As to conditions: HepG2, 72 h.
A further assay relates to MDA-MB-231. Nature of the assay: Cytotoxicity against human MDA-MB-231 cells after 72 hrs by MTT colorimetric method. In kind it is functional, cell-based. As to conditions: MDA-MB-231, 72 h. In short, it runs like this:
(§1)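 Cell lines from ATCC, grown in RPMI-1640 with 10% FBS, 100 U/mL penicillin and 100 µg/mL streptomycin at 37 °C, humidified 5% CO₂. Seeded at 5000-10000 cells/well, treated on day two for 72 h. Attached cells then given MTT (0.5 mg/mL, 1 h), formazan solubilized in DMSO, colorimetric readout. IC₅₀ values reported.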

Assay [1] in a line: Cytotoxicity against human Hep3B cells after 72 hrs by MTT colorimetric method. In kind it is functional, cell-based, Hep 3B2. The gist of the method: as §1
A further assay relates to MCF7. Nature of the assay: Cytotoxicity against human MCF7 cells after 72 hrs by MTT colorimetric method. In kind it is functional, cell-based. The conditions noted are these: MCF7, 72 h. The gist of the method:
as §1

For the next assay, the system named is A549. The assay is described as follows: Cytotoxicity against human A549 cells after 72 hrs by MTT colorimetric method. The conditions noted are these: A549, 72 h. In kind it is functional, cell-based. In short, it runs like this: as §1

As to `COC1(c2cc(=O)c3c(ccc4ccccc43)o2)C=CC(=O)C=C1`, the IC50 in the assay on HepG2 is 9.94 µM; in the assay on MDA-MB-231, 1.16 µM; in assay [1], 1.1 µM; in the assay with MCF7 it was 2.7 µM; in the assay with A549, 25.8 µM.

As to `COC1(c2cc(=O)c3ccc4ccccc4c3o2)C=CC(=O)C=C1`, the IC50 in the assay on HepG2 stood at 14.4 µM; with MDA-MB-231, 1.07 µM; in assay [1], 0.6 µM; with MCF7, 2.96 µM; in the assay with A549, 28.3 µM.

On to `COC1(c2cc(=O)c3ccccc3o2)C=CC(=O)C=C1`, for which the IC50 in the assay on HepG2 was 40.9 µM; in the assay on MDA-MB-231, 5.49 µM; in assay [1], 5.41 µM; in the assay with MCF7 it was 7.99 µM; with A549 it was over 74.6 µM.

As for `O=C1C=CC(O)(c2cc(=O)c3c(ccc4ccccc43)o2)C=C1`, the IC50 in the assay on HepG2 stood at 3.55 µM; in the assay on MDA-MB-231 it was 0.39 µM; in assay [1], 0.3 µM; in the assay on MCF7 it was 0.66 µM; in the assay with A549 it was 1.81 µM.

Take `O=C1C=CC(O)(c2cc(=O)c3c(O)cccc3o2)C=C1`: the IC50 with HepG2 was 4.96 µM; with MDA-MB-231, 0.67 µM; in assay [1], 1.3 µM; in the assay on MCF7, 3.44 µM; in the assay on A549, 5.07 µM.

For the molecule `COC1(c2cc(=O)c3c(O)cccc3o2)C=CC(=O)C=C1`, the half-inhibitory concentration (IC50) in the assay on HepG2 was 26.9 µM; with MDA-MB-231 it was 1.9 µM; in assay [1] it was 2.32 µM; with MCF7 it was 5.46 µM; with A549, 57.6 µM.

Turning to `O=C1C=CC(O)(c2cc(=O)c3ccccc3o2)C=C1`, the IC50 came to 6.73 µM in the assay on HepG2; 0.71 µM in the assay on MDA-MB-231; 1.26 µM in assay [1]; 1.73 µM in the assay on MCF7; 5.24 µM with A549.

For `COc1cc(OC)c2c(=O)cc(C3(OC)C=CC(=O)C=C3)oc2c1`, the IC50 is 27 µM with HepG2; 4.7 µM in the assay on MDA-MB-231; 3.78 µM in assay [1]; 4.21 µM with MCF7; over 61 µM in the assay on A549.

For the molecule `O=C1C=CC(O)(c2cc(=O)c3c(O)cc(O)cc3o2)C=C1` [PROTOAPIGENONE], the IC50 in the assay with HepG2 is 8.11 µM; in the assay on MDA-MB-231, 1.43 µM; in assay [1], 2.27 µM; with MCF7, 3.74 µM; in the assay with A549, 13.8 µM.

For `COc1cc(O)c2c(=O)cc(C3(O)C=CC(=O)C=C3)oc2c1`, the IC50 in the assay on HepG2 is 0.57 µM; in the assay with MDA-MB-231, 0.43 µM; in assay [1], 0.67 µM; in the assay with MCF7, 1.7 µM; in the assay on A549 it was 3.1 µM.

Turning to `COc1cc(OC)c2c(=O)cc(C3(O)C=CC(=O)C=C3)oc2c1`, the IC50 in the assay on HepG2 is 5.03 µM; in the assay with MDA-MB-231, 0.54 µM; in assay [1], 0.67 µM; in the assay with MCF7 it was 1.21 µM; in the assay with A549 it was 1.27 µM.

Turning to `COCOc1cc(O)c2c(=O)cc(C3(O)C=CC(=O)C=C3)oc2c1`, the IC50 was 15.6 µM in the assay with HepG2; 1.73 µM in the assay on MDA-MB-231; 2.39 µM in assay [1]; 5.24 µM with MCF7; 24.6 µM in the assay with A549.

Take `COc1cccc2c1C(=O)c1c(O)c3c(c(O)c1C2=O)C[C@@](O)(C(=O)CO)C[C@@H]3O[C@H]1C[C@H](N)[C@H](O)[C@H](C)O1` [DOXORUBICIN]: the IC50 in the assay with MDA-MB-231 amounted to 0.14 µM; in assay [1], 0.62 µM; in the assay with MCF7, 0.74 µM; in the assay with A549, 0.36 µM.
